Results on three compounds are retold here after ChEMBL document CHEMBL1128448, “Synthesis and antifungal activity of new azole derivatives containing an N-acylmorpholine ring” (1995).

For one test, the system named is Kluyveromyces marxianus. As to the kind of experiment: In vitro evaluation of minimum inhibitory concentration against Candida pseudotropicalis 13. The class given is functional. The method, boiled down:
(§1)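 Stocks are 800 μg/mL in 50% ethanol. Each plate gets 10 μL of inoculum at 10^5 cfu/mL. Incubation at 25 °C, 48 h for yeasts and 120 h for dermatophytes and molds. Organisms are ATCC strains or clinical isolates.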

Test [1] has as its system Mus sp. As to the kind of experiment: In vivo evaluation of % survival rate after peroral administration on 3rd day at dose 1 mg/kg. The class given is functional. Conditions: route oral, 1 mg/kg.
Test [2] has as its system Candida albicans. As to the kind of experiment: In vitro evaluation of minimum inhibitory concentration against Candida albicans 76. The class given is functional. The method, boiled down: as §1
Test [3] has as its system Mus sp. As to the kind of experiment: In vivo evaluation of % survival rate after peroral administration on 7th day at dose 1 mg/kg. The class given is functional. Conditions: route oral, 1 mg/kg.
Test [4] has as its system Mus sp. As to the kind of experiment: In vivo evaluation of % survival rate after peroral administration on 5th day at dose 1 mg/kg. The class given is functional. As to conditions: route oral, 1 mg/kg.
Test [5] concerns Mus sp. As to the kind of experiment: In vivo evaluation of % survival rate after peroral administration on 9th day at dose 1 mg/kg. The class given is functional. As to conditions: route oral, 1 mg/kg.
Test [6] has as its system Rattus norvegicus. As to the kind of experiment: In vivo evaluation of antifungal activity against vaginal candidosis in rat at dose 0.5 mg/kg on 15th day. The class given is functional. In outline: (§2)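 Female Wistar rats, 10 per group, received estradiol 25 mg/kg sc on day -5. On day 0 they were infected intravaginally with C. albicans by sterile swab. Infection was confirmed on day 3 by culturing the swab in TSB and then on Sabouraud agar. Oral dosing was once daily on days 3, 4 and 5; controls got vehicle only. Vaginal swabs taken on days 10 and 15 were cultured and read the next day.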

Test [7] deals with Rattus norvegicus. As to the kind of experiment: In vivo evaluation of antifungal activity against vaginal candidosis in rat at dose 0.25 mg/kg on 15th day. The class given is functional. The method, boiled down:
(§3)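 Groups of 10 female Wistar rats given estradiol 25 mg/kg sc on day -5, infected intravaginally with C. albicans by sterile swab on day 0; infection confirmed on day 3 by swab culture (TSB, then Sabouraud agar). Oral dosing once daily on days 3, 4, 5; vehicle controls. Vaginal swabs cultured on days 10 and 15; read-out % cured (culture-negative).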

Test [8] deals with Rattus norvegicus. As to the kind of experiment: In vivo evaluation of antifungal activity against vaginal candidosis in rat at dose 0.5 mg/kg on 10th day. The class given is functional. The method, boiled down:
as §2

The test system of test [9] is Rattus norvegicus. As to the kind of experiment: In vivo evaluation of antifungal activity against vaginal candidosis in rat at dose 0.25 mg/kg on 10th day. The class given is functional. In outline: as §3
Test [10] deals with Candida albicans. As to the kind of experiment: In vivo evaluation of minimum inhibitory concentration against Candida albicans 60. The class given is functional. In outline:
(§4)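 Broth macrodilution MIC following NCCLS M27-P, in RPMI-1640 buffered with 0.165 M MOPS. Fluconazole was dissolved in water and other drugs in DMSO. C. parapsilosis ATCC 22019 served as the reference strain in every run. MIC was the lowest concentration giving turbidity at or below the 80% inhibition standard.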

Test [11] deals with Mus sp. As to the kind of experiment: In vivo evaluation of % survival rate after peroral administration on 5th day at dose 2.5 mg/kg. The class given is functional. As to conditions: Mus sp., po.
The next test deals with Rhodotorula mucilaginosa. As to the kind of experiment: In vitro evaluation of minimum inhibitory concentration against Rhodotorula rubra 16. The class given is functional. As to conditions: Rhodotorula mucilaginosa; read-out: MIC. The method, boiled down:
as §1

A further test has as its system Candida parapsilosis. As to the kind of experiment: In vitro evaluation of minimum inhibitory concentration against Candida parapsilosis 61. The class given is functional. As to conditions: Lodderomyces parapsilosis; read-out: MIC. The method, boiled down: as §1
The test system of a further test is Aspergillus flavus. As to the kind of experiment: In vitro evaluation of minimum inhibitory concentration against Aspergillus flavus 19. The class given is functional. As to conditions: Aspergillus flavus; read-out: MIC. The method, boiled down:
as §1

A further test concerns Microsporum canis. As to the kind of experiment: In vitro evaluation of minimum inhibitory concentration against Microsporum canis 47. The class given is functional. As to conditions: Microsporum canis; read-out: MIC. In outline: as §1
The subject of test [12] is Meyerozyma guilliermondii. As to the kind of experiment: In vitro evaluation of minimum inhibitory concentration against Candida guilliermondii 26. The class given is functional. As to conditions: Meyerozyma guilliermondii; read-out: MIC. The method, boiled down: as §1
The subject of another test is Nakaseomyces glabratus. As to the kind of experiment: In vitro evaluation of minimum inhibitory concentration against Torulopsis glabrata 78. The class given is functional. Conditions: Nakaseomyces glabratus; read-out: MIC. In outline:
as §1

The test system of another test is Trichophyton rubrum. As to the kind of experiment: In vitro evaluation of minimum inhibitory concentration against Trichophyton rubrum 90. The class given is functional. Conditions: Trichophyton rubrum; read-out: MIC. The method, boiled down: as §1
The subject of the next test is Pichia kudriavzevii. As to the kind of experiment: In vitro evaluation of minimum inhibitory concentration against Candida krusei 70. Conditions: Pichia kudriavzevii; read-out: MIC. The class given is functional. The method, boiled down:
as §1

Another test deals with Aspergillus niger. As to the kind of experiment: In vitro evaluation of minimum inhibitory concentration against Aspergillus niger 18. The class given is functional. Conditions: Aspergillus niger; read-out: MIC. In outline:
as §1

The test system of a further test is Nannizzia gypsea. As to the kind of experiment: In vitro evaluation of minimum inhibitory concentration against Microsporum gypseum 22. The class given is functional. As to conditions: Nannizzia gypsea; read-out: MIC. The method, boiled down: as §1
Test [13] has as its system Aspergillus fumigatus. As to the kind of experiment: In vivo evaluation of minimum inhibitory concentration against Aspergillus fumigatus 33. The class given is functional. Conditions: in the assay text read “In vitro” for “In vivo”. The method, boiled down:
(§5)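 Agar dilution MIC. Inocula were 10^5 cfu/mL; 10 µL was spotted onto Kimmig's agar with 0.5% glycerol containing twofold drug dilutions (80 to 0.025 µg/mL). Drug stocks were 800 µg/mL in 50% ethanol. Plates were incubated at 25 °C, 48 h for yeasts and 120 h for molds and dermatophytes.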

In test [14] the test system is Mus sp. As to the kind of experiment: In vivo evaluation of % survival rate after peroral administration on 9th day at dose 2.5 mg/kg. The class given is functional. As to conditions: Mus sp., po.
Test [15] deals with Mus sp. As to the kind of experiment: In vivo evaluation of % survival rate after peroral administration on 3rd day at dose 2.5 mg/kg. As to conditions: Mus sp., po. The class given is functional.
In test [16] the test system is Mus sp. As to the kind of experiment: In vivo evaluation of % survival rate after peroral administration on 7th day at dose 2.5 mg/kg. The class given is functional. Conditions: Mus sp., po.
The next test has as its system Candida tropicalis. As to the kind of experiment: In vitro evaluation of minimum inhibitory concentration against Candida tropicalis 2.11. As to conditions: Candida tropicalis; read-out: MIC. The class given is functional. In outline:
as §1

Another test concerns Trichophyton benhamiae. As to the kind of experiment: In vitro evaluation of minimum inhibitory concentration against Trichophyton mentagrophytes 23. The class given is functional, Arthroderma benhamiae. Conditions: Trichophyton benhamiae; read-out: MIC. The method, boiled down:
as §1

Test [17] relates to Candida albicans. As to the kind of experiment: In vivo evaluation of minimum inhibitory concentration against Candida albicans 406. Conditions: Candida albicans; read-out: MIC. The class given is functional. The method, boiled down: as §4
In test [18] the test system is Candida albicans. As to the kind of experiment: In vivo evaluation of minimum inhibitory concentration against Candida albicans 76. The class given is functional. In outline:
as §4

The subject of test [19] is Meyerozyma guilliermondii. As to the kind of experiment: In vivo evaluation of minimum inhibitory concentration against Candida guilliermondii 26. The class given is functional. As to conditions: in the assay text read “In vitro” for “In vivo”. The method, boiled down:
as §5

For test [20], the system named is Aspergillus fumigatus. As to the kind of experiment: In vitro evaluation of minimum inhibitory concentration against Aspergillus fumigatus 33. The class given is functional. As to conditions: Aspergillus fumigatus; read-out: MIC. In outline:
as §1

Setting [21] is: Kluyveromyces marxianus, read-out: MIC.
The mark [22] stands for this setting: Candida albicans, read-out: MIC.

In brackets after ≈: the same amount, converted by molar mass.

As usually defined, the MIC is the smallest concentration in the dilution series that meets the test's criterion for growth inhibition. For `C[C@H]1N(C(=O)c2ccc(C(F)(F)F)cc2)CC(=O)O[C@@]1(Cn1cncn1)c1ccc(F)cc1F`, the MIC in the test on Kluyveromyces marxianus was determined as 80 µg/mL (≈ 167 µM); in the test with Candida albicans [2], 80 µg/mL (≈ 167 µM); against Candida albicans [10], 40 µg/mL (≈ 83.3 µM). The Survival is given as 100% in the test on Mus sp. [1], 90% with Mus sp. [3], 100% in the test with Mus sp. [4] and 10% in the test on Mus sp. [5]. The Cure rate with Rattus norvegicus [6] is 90%; in the test on Rattus norvegicus [7], 0%; in the test with Rattus norvegicus [8] it was 90%; in the test with Rattus norvegicus [9], 10%.

With `C[C@H]1N(C(=O)c2ccc(C(F)(F)F)cc2)CC(=O)O[C@@]1(Cn1cncn1)c1ccc(C(F)(F)F)cc1` (racemic), the minimal inhibitory concentration (MIC) with Kluyveromyces marxianus (setting [21]) is 80 µg/mL (≈ 156 µM); in the test on Rhodotorula mucilaginosa it was > 80 µg/mL; in the test on Candida parapsilosis, > 80 µg/mL; in the test with Aspergillus flavus it was > 80 µg/mL; in the test with Candida albicans [2] (setting [22]), > 80 µg/mL; in the test on Microsporum canis, > 80 µg/mL. In addition, the minimum inhibitory concentration (MIC) (in test [12]; in the test on Nakaseomyces glabratus; in the test on Trichophyton rubrum; with Pichia kudriavzevii; in the test with Aspergillus niger; in the test with Nannizzia gypsea) was > 80 µg/mL in each case. Moreover, the minimal inhibitory concentration (MIC) with Aspergillus fumigatus [13], in the test with Candida tropicalis, with Trichophyton benhamiae, with Candida albicans [17] and with Candida albicans [10] (setting [22]) was > 80 µg/mL each time. The survival at 2.5 mg/kg came out at 20% with Mus sp. [11], 10% in the test with Mus sp. [14], 20% in the test with Mus sp. [15] and 10% in the test on Mus sp. [16].

Consider `C[C@H]1N(C(=O)c2ccc(OCC(F)(F)F)cc2)CC(=O)O[C@@]1(Cn1cncn1)c1ccc(F)cc1F` (racemic), for which the minimal inhibitory concentration (MIC) in the test on Kluyveromyces marxianus (setting [21]) was 40 µg/mL (≈ 78.4 µM); in the test on Rhodotorula mucilaginosa, > 40 µg/mL; in the test with Candida parapsilosis, > 80 µg/mL; in the test on Candida albicans [18] it was 80 µg/mL (≈ 157 µM); in the test on Aspergillus flavus, > 80 µg/mL; in the test with Microsporum canis, > 80 µg/mL. Also, the minimum inhibitory concentration (MIC) (in [19]; in the test on Nakaseomyces glabratus; with Trichophyton rubrum; with Pichia kudriavzevii; in the test with Aspergillus niger; in the test on Nannizzia gypsea) was > 80 µg/mL in each case. The minimal inhibitory concentration (MIC) with Aspergillus fumigatus [20] and in the test with Trichophyton benhamiae was > 80 µg/mL in each case. In addition, the survival at 2.5 mg/kg in the test with Mus sp. [11] stood at 100%; in the test with Mus sp. [14] it was 70%; in the test on Mus sp. [15] it was 100%; in the test on Mus sp. [16], 100%.
